Measurements reported in ChEMBL document CHEMBL1129596, “Synthesis, biological activity, and molecular modeling of selective 5-HT(2C/2B) receptor antagonists” (J Med Chem, 1996).

Legend:
[1] = target: T1, 5-hydroxytryptamine receptor 2C (Rattus norvegicus, UniProt P08909); test: Displacement of [3H]mesulergine from rat 5-HT2C receptor expressed in HEK293
T1 sequence (P08909 whole entry): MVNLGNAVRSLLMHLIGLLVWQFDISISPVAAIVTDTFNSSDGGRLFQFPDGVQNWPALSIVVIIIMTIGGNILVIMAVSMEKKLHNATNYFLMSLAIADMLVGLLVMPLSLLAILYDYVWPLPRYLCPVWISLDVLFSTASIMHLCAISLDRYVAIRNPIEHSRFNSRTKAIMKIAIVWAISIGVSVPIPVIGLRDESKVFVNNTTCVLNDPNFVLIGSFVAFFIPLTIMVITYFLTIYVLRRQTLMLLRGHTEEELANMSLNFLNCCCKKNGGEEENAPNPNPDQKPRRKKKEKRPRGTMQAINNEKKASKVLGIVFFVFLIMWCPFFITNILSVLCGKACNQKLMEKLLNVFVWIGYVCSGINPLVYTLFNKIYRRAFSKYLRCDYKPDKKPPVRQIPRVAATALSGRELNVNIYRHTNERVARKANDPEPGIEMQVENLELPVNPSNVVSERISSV
Method in brief: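 Binding to cloned rat 5-HT2C receptors expressed in HEK 293 cells, with [3H]mesulergine as radioligand. Each value is the mean of at least two determinations, each lying within 0.2 log unit of the mean.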

[2] = target: 5-hydroxytryptamine receptor 2A (Rattus norvegicus, UniProt P14842); test: Displacement of [3H]ketanserin from 5-HT2A receptor of rat frontal cortex; assay type: tissue-based
Method in brief: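 Radioligand binding in rat frontal cortex membranes with [3H]ketanserin as the labelled ligand. Values are the mean of at least two determinations, each within 0.2 log unit of the mean.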

[3] = target: 5-hydroxytryptamine receptor 2B (Rattus norvegicus, UniProt P30994); test: Inhibition of 5-HT binding to 5-HT2B receptor of Rat stomach fundus; assay type: tissue-based; settings: read-out: pA2 (converted)
Method in brief: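 Functional rather than binding assay: inhibition of 5-HT-induced contractions of isolated rat stomach fundus. Values are the mean of at least two determinations, each within 0.2 log unit of the mean.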

[4] = target: Serotonin receptor 2a and 2c (5HT2A and 5HT2C) (Rattus norvegicus) (UniProt P08909+P14842); test: Relative affinity for 5-hydroxytryptamine 2C over 5-hydroxytryptamine 2A receptors; assay type: protein assay
Chain of Serotonin receptor 2a and 2c (5HT2A and 5HT2C) (Rattus norvegicus) (P14842 whole entry, looked up, one chain of several): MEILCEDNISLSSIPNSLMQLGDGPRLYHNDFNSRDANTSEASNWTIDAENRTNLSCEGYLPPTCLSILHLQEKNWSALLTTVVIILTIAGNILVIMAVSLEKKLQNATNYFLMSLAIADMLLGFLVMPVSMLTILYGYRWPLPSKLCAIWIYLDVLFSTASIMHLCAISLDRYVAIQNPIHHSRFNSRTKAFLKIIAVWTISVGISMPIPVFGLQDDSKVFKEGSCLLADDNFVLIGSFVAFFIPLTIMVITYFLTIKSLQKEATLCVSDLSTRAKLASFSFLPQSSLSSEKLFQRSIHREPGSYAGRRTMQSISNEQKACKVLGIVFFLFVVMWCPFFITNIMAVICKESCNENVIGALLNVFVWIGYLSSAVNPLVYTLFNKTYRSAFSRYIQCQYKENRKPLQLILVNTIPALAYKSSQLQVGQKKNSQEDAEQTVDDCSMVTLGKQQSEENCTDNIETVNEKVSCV

Chain of 5-hydroxytryptamine receptor 2A (P14842 whole entry): as the sequence (P14842 whole entry, looked up, one chain of several) above
Chain of 5-hydroxytryptamine receptor 2B (P30994 whole entry): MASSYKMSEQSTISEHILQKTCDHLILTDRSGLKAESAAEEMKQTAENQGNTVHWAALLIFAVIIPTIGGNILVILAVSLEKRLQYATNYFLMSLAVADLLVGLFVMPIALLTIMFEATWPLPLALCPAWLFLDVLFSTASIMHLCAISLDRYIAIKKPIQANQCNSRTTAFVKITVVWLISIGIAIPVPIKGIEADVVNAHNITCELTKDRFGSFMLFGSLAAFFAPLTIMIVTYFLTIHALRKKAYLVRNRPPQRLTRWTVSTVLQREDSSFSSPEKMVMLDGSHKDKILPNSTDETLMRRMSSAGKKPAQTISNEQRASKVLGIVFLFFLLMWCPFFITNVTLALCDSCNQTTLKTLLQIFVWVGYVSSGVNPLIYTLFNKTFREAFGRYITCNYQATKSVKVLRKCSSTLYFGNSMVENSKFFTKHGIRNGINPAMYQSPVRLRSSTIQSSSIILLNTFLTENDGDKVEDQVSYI

Row | Ki [1] [nM] | Ki [2] [nM] | Kb [3] [nM] | Selectivity ratio [4] | SMILES
1 | 25.1 | 2000 | 15.8 |  | Cn1ccc2c3c(ccc21)N(C(=O)Nc1cccnc1)CC3
2 | 63.1 | 3160 |  | 50 | Cn1ccc2ccc3c(c21)CCN3C(=O)Nc1cccnc1
3 | 10 | 3980 | 6.31 | 400 | CC(C)n1ccc2cc3c(cc21)CCN3C(=O)Nc1cccnc1
4 | 50.1 | > 6310 | 200 | > 130 | O=C(Nc1cccnc1)N1CCc2cc3c(ccn3Cc3ccccc3)cc21
5 | 126 | 1580 | 31.6 | 13 | O=C(Nc1cccnc1)N1CCc2cc3[nH]ccc3cc21
6 | 200 |  |  |  | Cn1ccc2c3c(ccc21)CCN3C(=O)Nc1cccnc1
7 | 7.94 | 1260 | 10 | 160 | CCn1ccc2cc3c(cc21)CCN3C(=O)Nc1cccnc1
8 | 7.94 | 251 | 10 | 30 | O=C(Nc1cccnc1)N1CCc2cc3sccc3cc21
9 | 63.1 | 5010 | 12.6 | 80 | CN1CCc2cc3c(cc21)CCN3C(=O)Nc1cccnc1
10 | 1260 |  |  |  | Cn1ccc2cc3c(cc21)N(C(=O)Nc1cccnc1)CC3
11 | 5.01 | 501 | 3.16 | 100 | Cn1ccc2cc3c(cc21)CCN3C(=O)Nc1cccnc1
12 | 12.6 | 3160 | 7.94 | 250 | CCCn1ccc2cc3c(cc21)CCN3C(=O)Nc1cccnc1
13 | 2.51 | 398 | 1.26 | 160 | Cc1coc2cc3c(cc12)CCN3C(=O)Nc1cccnc1
14 | 39.8 | 3160 | 20 | 80 | Cc1cc2cc3c(cc2n1C)CCN3C(=O)Nc1cccnc1
